Where “and” joins values, the source holds several entries; their conditions need not be identical. Equal entries are not always repeated.
Tests used:
[1] = test system: FoxM1, HuR, p21, p27 in MCF7 breast cancer cells; test: Western blot of cancer signaling proteins in MCF7 cells; type: cell-based
OPM1 = test: Luciferase viability assay, multiple myeloma line OPM1; type: cell-based, Human; conditions: 72 hours
Procedure, shortened: (§1)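 Myeloma cells stably transduced with firefly luciferase were exposed to test compound at 11 concentrations between 30 nM and 30 uM for 72 h. Luciferin substrate was then added and bioluminescence read. Signal was normalised to mock-treated wells (100%) and no-cell wells (0%). IC50 came from fitted dose-response curves.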

Pharmacokinetics in mice = type: in vivo, NSG mice
Procedure, shortened: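 NSG mice (three per group) received test compound at 0.3, 1 or 3 mg/kg intraperitoneally in 1:1 DMSO:PBS, dosed twice weekly for 2 weeks. After the final dose, tail-vein blood was taken at 1, 3, 8 and 24 h. Plasma levels were measured by LC-MS, and pharmacokinetic parameters including terminal half-life were calculated.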

MCF7 xenografts = test: MCF7 xenograft model; type: in vivo, nude mice
Procedure, shortened: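 One million MCF7 cells in Matrigel went subcutaneously on both flanks of 6-week-old NCR nude mice. After tumours reached 100 mm3, test compound at 3 mg/kg or 1:1 PBS:DMSO vehicle was given intraperitoneally on days 0, 2 and 4 (n=5 mice, 10 tumours). Caliper measurements every other day, mean volume with SEM. Treated tumours from three animals were Western blotted for signalling proteins.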

Hsp70-Bag3 interaction = Hsp70-Bag3 interaction (Homo sapiens, UniProt P0DMV8); test: Co-immunoprecipitation of Hsp70 from HeLa cells, blotted for Bag3; type: cell-based; conditions: 50 μM
Chain of Hsp70-Bag3 interaction (P0DMV8 2-641 limits assumed): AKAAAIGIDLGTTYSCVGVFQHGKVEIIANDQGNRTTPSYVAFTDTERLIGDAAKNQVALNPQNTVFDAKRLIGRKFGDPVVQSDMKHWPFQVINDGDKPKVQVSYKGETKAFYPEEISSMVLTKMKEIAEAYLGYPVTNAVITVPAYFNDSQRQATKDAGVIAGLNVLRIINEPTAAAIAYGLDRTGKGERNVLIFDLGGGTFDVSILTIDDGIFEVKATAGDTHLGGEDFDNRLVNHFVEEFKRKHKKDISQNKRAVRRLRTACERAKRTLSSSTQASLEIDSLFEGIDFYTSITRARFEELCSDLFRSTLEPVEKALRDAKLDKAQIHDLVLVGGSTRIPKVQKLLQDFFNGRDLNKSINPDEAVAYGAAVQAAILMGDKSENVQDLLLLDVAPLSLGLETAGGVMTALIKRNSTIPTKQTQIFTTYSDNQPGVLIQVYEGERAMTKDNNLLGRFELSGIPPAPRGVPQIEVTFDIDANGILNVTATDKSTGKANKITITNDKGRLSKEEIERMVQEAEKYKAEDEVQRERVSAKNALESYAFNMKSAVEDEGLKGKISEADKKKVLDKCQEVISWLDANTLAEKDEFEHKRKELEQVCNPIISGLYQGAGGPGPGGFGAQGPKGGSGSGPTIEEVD
Procedure, shortened: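 HeLa extracts in M-PER lysis buffer at 5 mg total protein per mL. 500 μL samples took rabbit polyclonal anti-Hsp70 or goat IgG control, plus 1% DMSO or test compound at 50 μM final (5 mM stock). Rotated overnight at 4 °C, then 4 h on protein A/G Sepharose. Washed in PBS pH 7.4, eluted in SDS dye, run on 4–15% Tris-Tricine gel, immunoblotted for Hsp70 and Bag3 with chemiluminescence detection. Triplicate, quantification averaged.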

OPM2 = test: Luciferase viability assay, multiple myeloma line OPM2; type: cell-based, Human; conditions: 72 hours
Procedure, shortened: as §1

HeLa xenograft = HeLa xenograft model; type: in vivo; conditions: 3 mg/kg, nude mice
Procedure, shortened: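 One million HeLa cells in Matrigel were injected subcutaneously on both flanks of 6-week-old NCR nude mice. Once tumours were established, test compound at 3 mg/kg or 1:1 PBS:DMSO vehicle was given intraperitoneally on days 2, 4 and 6 (n=5 mice, 10 tumours per group). Tumours were measured by caliper every other day and mean volumes plotted with SEM.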

Animal toxicity study = type: in vivo, NSG mice
MCF7 = test: MTT cell proliferation assay, MCF7; type: cell-based; conditions: 72 hours
Procedure, shortened: (§2)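 Cells were plated at 2000 per well (MEFs) or 5000 per well (HeLa, MCF7) and left to attach overnight. Test compound at various concentrations was added, final DMSO 1%, for 72 h at 5% CO2. After 3 PBS washes, fresh medium with MTT reagent was added for 4 h at 37 °C in the dark, then detergent buffer. Absorbance was read at 570 nm. At least two independent experiments, each in triplicate.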

HeLa = test: MTT cell proliferation assay, HeLa; type: cell-based; conditions: 72 hours
Procedure, shortened: as §2

[2] = test system: mouse embryonic fibroblasts (MEFs); test: MTT cell proliferation assay in normal fibroblasts; type: cell-based; conditions: read-out: EC50, MEFs, 72 hours
Procedure, shortened: as §2

Bag3 (Homo sapiens) = Bag3 (Homo sapiens) (UniProt O95817); conditions: cited from earlier work
Chain of Bag3 (Homo sapiens) (O95817 2-575): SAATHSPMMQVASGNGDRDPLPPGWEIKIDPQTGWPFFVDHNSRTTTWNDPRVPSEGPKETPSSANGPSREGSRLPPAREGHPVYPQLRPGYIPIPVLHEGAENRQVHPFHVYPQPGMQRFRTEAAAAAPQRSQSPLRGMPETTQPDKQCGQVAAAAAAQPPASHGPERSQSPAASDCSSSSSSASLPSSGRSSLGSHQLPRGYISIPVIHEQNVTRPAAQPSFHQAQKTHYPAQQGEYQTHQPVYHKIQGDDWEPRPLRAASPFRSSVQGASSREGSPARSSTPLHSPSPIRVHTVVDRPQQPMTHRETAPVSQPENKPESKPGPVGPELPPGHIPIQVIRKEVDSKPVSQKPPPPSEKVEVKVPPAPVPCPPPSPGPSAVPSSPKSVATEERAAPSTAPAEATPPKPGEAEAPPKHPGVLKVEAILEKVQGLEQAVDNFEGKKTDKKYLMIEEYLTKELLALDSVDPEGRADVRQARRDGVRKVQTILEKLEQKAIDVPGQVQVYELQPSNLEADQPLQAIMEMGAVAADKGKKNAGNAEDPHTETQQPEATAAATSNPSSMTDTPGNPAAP

[3] = MCF7 xenograft tumors, Western blot

Chain of Hsp70 (P0DMV8 2-641): as the sequence (P0DMV8 2-641 limits assumed) above

CCn1c(=O)/c(=C2\Sc3cc(Cl)ccc3N2C)s/c1=C\c1scc[n+]1Cc1ccccc1.[Cl-] [JG-98]
levels of FoxM1 and HuR [1]: reduced | levels of the cell cycle inhibitors p27 and p21 [1]: increasing | sensitivity of OPM1 (OPM1): relatively less sensitive | level in plasma (Pharmacokinetics in mice; 3 mg/kg intraperitoneal, after 1 hour, NSG mice): ~ 70 nM | terminal half-life (Pharmacokinetics in mice; all three doses (0.3, 1, 3 mg/kg) intraperitoneal, NSG mice): approximately 20 hours | stability in animals (Pharmacokinetics in mice; compared with YM-01): more stable than YM-01 | oral bioavailability (Pharmacokinetics in mice; mice): not orally bioavailable | tumor growth, MCF7 xenograft (MCF7 xenografts; 3 mg/kg intraperitoneal on days 0, 2 and 4, nude mice): limited tumor growth until day 6 | HuR and FoxM1 in tumor samples (MCF7 xenografts; [3]): tended to be decreased | p21 in tumor samples (MCF7 xenografts; [3]): significantly elevated | reduction of Hsp70-Bag3 interaction (Hsp70-Bag3 interaction): ~ 60% | sensitivity of OPM2 (OPM2): relatively less sensitive | tumor growth, HeLa xenograft (HeLa xenograft): suppressed tumor growth | weight loss (Animal toxicity study; 0.3, 1, 3 mg/kg intraperitoneal twice a week for 2 weeks, NSG mice): < 10% | alanine aminotransferase and total bilirubin (Animal toxicity study; after the final dose, markers of liver function): in the normal range | blood urea nitrogen (BUN) and creatinine levels (Animal toxicity study; all three dosages, after the final dose, renal function): normal | tolerability (Animal toxicity study; mouse, in vivo, ip): well tolerated | activity against MCF7 (MCF7): sub-micromolar activity | activity against HeLa (HeLa): sub-micromolar activity | EC50 [2]: 4.5 µM and ~4.5 µM

Hsp70 (from UniProt P0DMV8)
Kd (Bag3 (Homo sapiens)): 30 nM

YM-01 [reference compound]
reduction of Hsp70-Bag3 interaction (Hsp70-Bag3 interaction): ~ 60%
